Laboratory results published in ChEMBL document CHEMBL1156534, “Hemopressin is an inverse agonist of CB1 cannabinoid receptors” (Proc Natl Acad Sci U S A, 2007).

Assays:
Assay type in all cases: functional, cell-based
[1] = target: T1, Alpha-2A adrenergic receptor (Homo sapiens) (UniProt P08913); assay: Antagonist activity at alpha2A adrenergic receptor expressed in HEK293 cells assessed as blockade of secreted alkaline phosphatase activity at 1 uM after 6 hrs relative to control
T1 sequence (whole entry): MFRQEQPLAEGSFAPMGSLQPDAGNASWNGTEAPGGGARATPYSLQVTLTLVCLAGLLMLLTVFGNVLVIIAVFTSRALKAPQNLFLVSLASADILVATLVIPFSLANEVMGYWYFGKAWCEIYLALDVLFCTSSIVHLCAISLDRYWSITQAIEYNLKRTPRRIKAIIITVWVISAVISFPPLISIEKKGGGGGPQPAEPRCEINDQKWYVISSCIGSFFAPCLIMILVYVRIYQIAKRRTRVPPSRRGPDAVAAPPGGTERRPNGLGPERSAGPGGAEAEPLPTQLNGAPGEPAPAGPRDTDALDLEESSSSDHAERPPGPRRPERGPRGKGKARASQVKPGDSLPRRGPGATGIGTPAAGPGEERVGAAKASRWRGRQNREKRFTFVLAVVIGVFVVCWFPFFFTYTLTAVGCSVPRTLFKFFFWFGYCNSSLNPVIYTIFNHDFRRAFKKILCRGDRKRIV
Summary of the method: (§1)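 HEK-293 cells transiently co-transfected with pCRE-SeAP and a Flag-tagged receptor, 30,000 cells/well on poly-L-lysine. They were serum-starved 16–18 h, then exposed 6 h in serum-free medium to 10 μM forskolin (omitted for β2) plus the receptor agonist (100 nM), with or without peptide (1 μM). Heat-treated supernatant SeAP was read by CSPD chemiluminescence. Mean ± SEM, n = 6.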

[2] = target: Cannabinoid receptor 2 (Homo sapiens) (UniProt P34972); assay: Antagonist activity at CB2 receptor expressed in HEK293 cells assessed as blockade of secreted alkaline phosphatase activity at 1 uM after 6 hrs relative to control
Summary of the method: (§2)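 HEK-293 cells transfected with 5 μg pCRE-SeAP plus 1 μg Flag-tagged CB₁ or CB₂ receptor, 30,000 cells/well, serum-starved 16–18 h. Stimulated 6 h in serum-free medium with 10 μM forskolin and 100 nM agonist, without or with 1 μM test peptide. Supernatant diluted in pH 7.2 buffer, heated 65°C 20 min, then CSPD chemiluminescence read. Mean ± SEM, n = 6.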

[3] = target: Delta-type opioid receptor (Homo sapiens) (UniProt P41143); assay: Antagonist activity at delta opioid receptor expressed in HEK293 cells assessed as blockade of secreted alkaline phosphatase activity at 1 uM after 6 hrs relative to control; summary of the method: as §1
[4] = target: Beta-2 adrenergic receptor (Homo sapiens) (UniProt P07550); assay: Antagonist activity at beta2 adrenergic receptor expressed in HEK293 cells assessed as blockade of secreted alkaline phosphatase activity at 1 uM after 6 hrs relative to control; summary of the method: as §1
[5] = target: Cannabinoid receptor 1 (Homo sapiens) (UniProt P21554); assay: Antagonist activity at CB1 receptor expressed in HEK293 cells assessed as blockade of secreted alkaline phosphatase activity at 1 uM after 6 hrs relative to control; summary of the method: as §2
[6] = target: Mu-type opioid receptor (Homo sapiens) (UniProt P35372); assay: Antagonist activity at mu opioid receptor expressed in HEK293 cells assessed as blockade of secreted alkaline phosphatase activity at 1 uM after 6 hrs relative to control; summary of the method: as §1
Sequence of Mu-type opioid receptor (Homo sapiens) (P35372 whole entry): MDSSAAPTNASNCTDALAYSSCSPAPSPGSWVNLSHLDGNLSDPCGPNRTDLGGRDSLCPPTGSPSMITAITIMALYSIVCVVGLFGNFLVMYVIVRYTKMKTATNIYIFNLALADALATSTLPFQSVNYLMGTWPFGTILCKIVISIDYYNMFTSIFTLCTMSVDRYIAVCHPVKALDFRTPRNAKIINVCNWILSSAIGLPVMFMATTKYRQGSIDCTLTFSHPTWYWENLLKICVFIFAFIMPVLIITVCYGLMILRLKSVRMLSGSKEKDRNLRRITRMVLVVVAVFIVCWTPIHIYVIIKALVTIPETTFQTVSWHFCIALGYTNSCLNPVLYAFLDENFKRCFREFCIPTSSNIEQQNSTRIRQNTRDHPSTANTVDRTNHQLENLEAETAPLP

Sequence of Delta-type opioid receptor (Homo sapiens) (P41143 whole entry): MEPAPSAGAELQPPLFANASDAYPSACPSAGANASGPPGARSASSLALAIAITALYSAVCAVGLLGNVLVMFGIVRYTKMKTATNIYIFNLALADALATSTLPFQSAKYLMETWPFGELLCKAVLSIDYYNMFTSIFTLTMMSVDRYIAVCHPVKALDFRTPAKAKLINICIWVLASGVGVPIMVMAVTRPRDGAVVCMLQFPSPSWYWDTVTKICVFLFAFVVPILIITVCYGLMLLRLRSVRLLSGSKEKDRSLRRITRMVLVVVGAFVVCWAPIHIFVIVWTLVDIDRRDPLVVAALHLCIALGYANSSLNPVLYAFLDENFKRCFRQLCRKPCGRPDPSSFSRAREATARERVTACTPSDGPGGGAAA
Sequence of Beta-2 adrenergic receptor (Homo sapiens) (P07550 whole entry, looked up): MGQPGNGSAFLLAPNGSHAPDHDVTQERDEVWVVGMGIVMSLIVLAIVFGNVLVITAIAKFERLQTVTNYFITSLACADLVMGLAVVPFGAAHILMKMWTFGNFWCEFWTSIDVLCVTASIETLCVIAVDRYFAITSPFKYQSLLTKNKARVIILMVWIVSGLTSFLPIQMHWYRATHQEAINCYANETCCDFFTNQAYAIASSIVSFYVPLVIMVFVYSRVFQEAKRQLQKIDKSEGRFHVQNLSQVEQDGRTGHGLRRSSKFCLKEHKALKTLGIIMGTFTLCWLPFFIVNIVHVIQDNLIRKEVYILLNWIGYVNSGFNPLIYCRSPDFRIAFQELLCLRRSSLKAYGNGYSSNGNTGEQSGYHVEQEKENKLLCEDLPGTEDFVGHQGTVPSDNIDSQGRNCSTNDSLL
Sequence of Cannabinoid receptor 2 (Homo sapiens) (P34972 whole entry): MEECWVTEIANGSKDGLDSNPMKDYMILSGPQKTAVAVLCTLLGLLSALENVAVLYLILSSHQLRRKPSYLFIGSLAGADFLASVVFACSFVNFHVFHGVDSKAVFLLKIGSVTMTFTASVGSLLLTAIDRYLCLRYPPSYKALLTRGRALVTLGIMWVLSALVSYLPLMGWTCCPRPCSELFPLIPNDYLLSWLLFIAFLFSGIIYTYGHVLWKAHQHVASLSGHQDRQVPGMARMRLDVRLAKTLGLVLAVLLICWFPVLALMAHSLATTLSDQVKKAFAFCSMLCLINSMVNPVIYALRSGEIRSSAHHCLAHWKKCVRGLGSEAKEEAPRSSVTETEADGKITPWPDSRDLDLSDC
Sequence of Cannabinoid receptor 1 (Homo sapiens) (P21554 whole entry): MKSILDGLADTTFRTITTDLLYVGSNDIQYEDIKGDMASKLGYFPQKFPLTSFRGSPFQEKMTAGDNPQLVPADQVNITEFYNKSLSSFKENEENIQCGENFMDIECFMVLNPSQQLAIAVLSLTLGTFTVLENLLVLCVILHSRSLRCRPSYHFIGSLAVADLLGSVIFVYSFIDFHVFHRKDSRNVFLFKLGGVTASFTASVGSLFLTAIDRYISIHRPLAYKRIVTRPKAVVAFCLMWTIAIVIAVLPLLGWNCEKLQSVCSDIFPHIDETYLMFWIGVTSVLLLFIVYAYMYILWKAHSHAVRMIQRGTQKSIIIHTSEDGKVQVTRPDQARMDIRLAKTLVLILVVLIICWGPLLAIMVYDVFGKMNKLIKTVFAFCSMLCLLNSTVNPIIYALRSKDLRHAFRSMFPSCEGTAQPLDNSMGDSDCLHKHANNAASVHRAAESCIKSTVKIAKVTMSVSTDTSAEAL

Question: With `CC(C)NCC(O)c1ccc(O)c(O)c1` (stereo unspecified) as the compound, how does the Activity [1] read?
Answer: 1.26

Question: With `CC(C)[C@H](NC(=O)[C@H](CCC(=O)O)NC(=O)[C@H](Cc1ccccc1)NC(=O)[C@H](C)NC(=O)[C@@H](N)Cc1ccc(O)cc1)C(=O)N[C@H](C(=O)NCC(=O)O)C(C)C` as the compound, how does the Activity [2] read?
Answer: 0.64

Question: What does the source list for `CC[C@H](C)[C@H](NC(=O)[C@H](Cc1ccc(O)cc1)NC(=O)[C@@H](NC(=O)[C@H](CCCNC(=N)N)NC(=O)[C@@H](N)CC(=O)O)C(C)C)C(=O)N[C@@H](Cc1cnc[nH]1)C(=O)N1CCC[C@H]1C(=O)N[C@@H](Cc1ccccc1)C(=O)O`?
Answer: Activity [3]: 1.03; Activity [4]: 0.76

Question: How did the Activity [5] turn out when `C[C@@H](NC(=O)[C@@H](N)Cc1ccc(O)cc1)C(=O)NCC(=O)N(C)[C@@H](Cc1ccccc1)C(=O)NCCO` was run?
Answer: 0.68

Question: Which Activity [6] does the source give for `Clc1cccc(Cl)c1NC1=NCCN1` here?
Answer: 0.59
